Results reported in ChEMBL document CHEMBL4400511, “Benzothiopyranoindole- and pyridothiopyranoindole-based antiproliferative agents targeting topoisomerases” (2019).
Active and inactive are the calls of the source. No cut-off for these calls is given here.

Key:
Salmon testes DNA = experiment: Binding affinity to salmon DNA at compound to DNA ratio of 0.02 to 0.04 by linear flow dichroism analysis; type: nucleic-acid assay; conditions: Salmonidae
[1] = molecular target: T1, DNA topoisomerase 1 (Homo sapiens) (UniProt P11387); experiment: Inhibition of recombinant human topoisomerase 1 assessed as decrease in relaxation of supercoiled pBR322 DNA after 60 mins by ethidium bromide staining based agarose gel electrophoresis method
T1 sequence (whole entry): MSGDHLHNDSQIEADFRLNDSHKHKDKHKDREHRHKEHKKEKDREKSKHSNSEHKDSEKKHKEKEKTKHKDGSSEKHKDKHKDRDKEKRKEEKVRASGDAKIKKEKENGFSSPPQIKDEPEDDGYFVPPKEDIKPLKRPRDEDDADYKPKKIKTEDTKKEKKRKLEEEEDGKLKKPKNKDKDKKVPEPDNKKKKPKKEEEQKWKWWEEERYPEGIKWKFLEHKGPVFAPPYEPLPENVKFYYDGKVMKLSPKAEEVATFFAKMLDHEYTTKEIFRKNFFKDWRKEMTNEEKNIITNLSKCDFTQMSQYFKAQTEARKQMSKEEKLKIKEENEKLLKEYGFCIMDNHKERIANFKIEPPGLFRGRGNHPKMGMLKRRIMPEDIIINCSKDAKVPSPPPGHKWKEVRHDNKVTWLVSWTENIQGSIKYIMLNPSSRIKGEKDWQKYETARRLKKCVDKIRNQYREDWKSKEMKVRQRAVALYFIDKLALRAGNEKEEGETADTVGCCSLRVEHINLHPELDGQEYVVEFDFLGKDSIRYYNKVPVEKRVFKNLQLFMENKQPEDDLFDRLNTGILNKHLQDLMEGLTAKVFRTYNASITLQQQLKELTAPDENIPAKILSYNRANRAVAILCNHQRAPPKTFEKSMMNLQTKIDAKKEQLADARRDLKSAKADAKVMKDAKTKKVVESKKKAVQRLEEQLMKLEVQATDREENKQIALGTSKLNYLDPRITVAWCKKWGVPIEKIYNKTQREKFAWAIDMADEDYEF
Procedure, shortened: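 Human recombinant Topo I was incubated with supercoiled pBR322 DNA, with or without compound at a series of µM concentrations. Read-out is the number of relaxed topoisomers formed.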

HeLa [2] = experiment: Induction of apoptosis in human HeLa cells assessed as early apoptotic cells at 20 uM after 18 hrs by Annexin-V-FITC/propidium iodide staining based flow cytometric analysis (reference value: 5.6%); type: functional
Procedure, shortened: (§1)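 HeLa cells were incubated 18 h without compound (control) or at 20 and 80 µM. They were stained with FITC-annexin V and propidium iodide and analysed by dual-parameter flow cytometry. Cells were scored as viable, early apoptotic, late apoptotic or necrotic.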

[3] = molecular target: DNA topoisomerase 2-alpha (Homo sapiens) (UniProt P11388); experiment: Poison activity at recombinant human topoisomerase-2 assessed as stabilization of covalent topo-2-DNA cleavage complex by measuring linear DNA formation up to 50 uM using supercoiled pBR322 DNA as substrate after 60 mins by agarose gel electrophoresis method
Procedure, shortened: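 Cleavable-complex assay: supercoiled pBR322 DNA was incubated with Topo II, with or without compound at a series of µM concentrations. Enzyme-mediated linear DNA marks cleavage-complex stabilisation. Reference poison is 10 µM m-AMSA.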

HeLa [4] = experiment: Induction of apoptosis in human HeLa cells assessed as necrotic cells at 20 uM after 18 hrs by Annexin-V-FITC/propidium iodide staining based flow cytometric analysis (reference value: 0.7%); type: functional; procedure, shortened: as §1
[5] = molecular target: T1, DNA topoisomerase 1 (Homo sapiens); experiment: Poison activity at recombinant human topoisomerase-1 assessed as stabilization of covalent topo-1-DNA cleavage complex by measuring nicked DNA formation at 0.5 to 50 uM using supercoiled pBR322 DNA as substrate after 60 mins by agarose gel electrophoresis method
Procedure, shortened: (§2)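 Cleavable-complex assay: supercoiled pBR322 DNA was incubated with Topo I, with or without compound at a series of µM concentrations. Nicked DNA formation marks covalent complex stabilisation. Reference is 0.5 µM camptothecin.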

HeLa [6] = experiment: Induction of apoptosis in human HeLa cells assessed as late apoptotic cells at 80 uM after 18 hrs by Annexin-V-FITC/propidium iodide staining based flow cytometric analysis (reference value: 2.2%); type: functional; procedure, shortened: as §1
MSTO-211H = experiment: Growth inhibition in human MSTO-211H cells after 72 hrs by trypan blue dye-based assay; type: functional
Procedure, shortened: (§3)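 Three human tumour lines were used: HeLa (cervix adenocarcinoma), A-431 (epidermoid/squamous carcinoma) and MSTO-211H (biphasic mesothelioma). GI50 is the µM concentration giving 50% cell death relative to the untreated control culture. Ellipticine was run as reference.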

A-431 = experiment: Growth inhibition in human A431 cells after 72 hrs by trypan blue dye-based assay; type: functional; conditions: A-431, 72 h; procedure, shortened: as §3
[7] = molecular target: DNA topoisomerase 2-alpha (Homo sapiens) (UniProt P11388); experiment: Inhibition of recombinant human topoisomerase 2alpha assessed as decrease in relaxation of supercoiled pBR322 DNA after 60 mins by ethidium bromide staining based agarose gel electrophoresis method
Procedure, shortened: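 Topo II was incubated with supercoiled pBR322 DNA, with or without compound at a series of µM concentrations. Read-out is topoisomer formation from supercoiled DNA on a gel. Reference is 10 µM m-AMSA.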

HeLa [8] = experiment: Growth inhibition in human HeLa cells after 72 hrs by trypan blue dye-based assay; type: functional; procedure, shortened: as §3
HeLa [9] = experiment: Induction of apoptosis in human HeLa cells assessed as late apoptotic cells at 20 uM after 18 hrs by Annexin-V-FITC/propidium iodide staining based flow cytometric analysis (reference value: 2.2%); type: functional; procedure, shortened: as §1
HeLa [10] = experiment: Induction of apoptosis in human HeLa cells assessed as viable cells at 80 uM after 18 hrs by Annexin-V-FITC/propidium iodide staining based flow cytometric analysis (reference value: 91.6%); type: functional; conditions: read-out: Activity; procedure, shortened: as §1
HeLa [11] = experiment: Induction of apoptosis in human HeLa cells assessed as early apoptotic cells at 80 uM after 18 hrs by Annexin-V-FITC/propidium iodide staining based flow cytometric analysis (reference value: 5.6%); type: functional; procedure, shortened: as §1
HeLa [12] = experiment: Induction of apoptosis in human HeLa cells assessed as viable cells at 20 uM after 18 hrs by Annexin-V-FITC/propidium iodide staining based flow cytometric analysis (reference value: 91.6%); type: functional; conditions: read-out: Activity; procedure, shortened: as §1
HeLa [13] = experiment: Induction of apoptosis in human HeLa cells assessed as necrotic cells at 80 uM after 18 hrs by Annexin-V-FITC/propidium iodide staining based flow cytometric analysis (reference value: 0.7%); type: functional; procedure, shortened: as §1
[14] = molecular target: T1, DNA topoisomerase 1 (Homo sapiens); experiment: Poison activity at recombinant human topoisomerase-1 assessed as stabilization of covalent topo-1-DNA cleavage complex by measuring nicked DNA formation using supercoiled pBR322 DNA as substrate after 60 mins by agarose gel electrophoresis method; procedure, shortened: as §2

Sequence of DNA topoisomerase 2-alpha (Homo sapiens) (P11388 whole entry): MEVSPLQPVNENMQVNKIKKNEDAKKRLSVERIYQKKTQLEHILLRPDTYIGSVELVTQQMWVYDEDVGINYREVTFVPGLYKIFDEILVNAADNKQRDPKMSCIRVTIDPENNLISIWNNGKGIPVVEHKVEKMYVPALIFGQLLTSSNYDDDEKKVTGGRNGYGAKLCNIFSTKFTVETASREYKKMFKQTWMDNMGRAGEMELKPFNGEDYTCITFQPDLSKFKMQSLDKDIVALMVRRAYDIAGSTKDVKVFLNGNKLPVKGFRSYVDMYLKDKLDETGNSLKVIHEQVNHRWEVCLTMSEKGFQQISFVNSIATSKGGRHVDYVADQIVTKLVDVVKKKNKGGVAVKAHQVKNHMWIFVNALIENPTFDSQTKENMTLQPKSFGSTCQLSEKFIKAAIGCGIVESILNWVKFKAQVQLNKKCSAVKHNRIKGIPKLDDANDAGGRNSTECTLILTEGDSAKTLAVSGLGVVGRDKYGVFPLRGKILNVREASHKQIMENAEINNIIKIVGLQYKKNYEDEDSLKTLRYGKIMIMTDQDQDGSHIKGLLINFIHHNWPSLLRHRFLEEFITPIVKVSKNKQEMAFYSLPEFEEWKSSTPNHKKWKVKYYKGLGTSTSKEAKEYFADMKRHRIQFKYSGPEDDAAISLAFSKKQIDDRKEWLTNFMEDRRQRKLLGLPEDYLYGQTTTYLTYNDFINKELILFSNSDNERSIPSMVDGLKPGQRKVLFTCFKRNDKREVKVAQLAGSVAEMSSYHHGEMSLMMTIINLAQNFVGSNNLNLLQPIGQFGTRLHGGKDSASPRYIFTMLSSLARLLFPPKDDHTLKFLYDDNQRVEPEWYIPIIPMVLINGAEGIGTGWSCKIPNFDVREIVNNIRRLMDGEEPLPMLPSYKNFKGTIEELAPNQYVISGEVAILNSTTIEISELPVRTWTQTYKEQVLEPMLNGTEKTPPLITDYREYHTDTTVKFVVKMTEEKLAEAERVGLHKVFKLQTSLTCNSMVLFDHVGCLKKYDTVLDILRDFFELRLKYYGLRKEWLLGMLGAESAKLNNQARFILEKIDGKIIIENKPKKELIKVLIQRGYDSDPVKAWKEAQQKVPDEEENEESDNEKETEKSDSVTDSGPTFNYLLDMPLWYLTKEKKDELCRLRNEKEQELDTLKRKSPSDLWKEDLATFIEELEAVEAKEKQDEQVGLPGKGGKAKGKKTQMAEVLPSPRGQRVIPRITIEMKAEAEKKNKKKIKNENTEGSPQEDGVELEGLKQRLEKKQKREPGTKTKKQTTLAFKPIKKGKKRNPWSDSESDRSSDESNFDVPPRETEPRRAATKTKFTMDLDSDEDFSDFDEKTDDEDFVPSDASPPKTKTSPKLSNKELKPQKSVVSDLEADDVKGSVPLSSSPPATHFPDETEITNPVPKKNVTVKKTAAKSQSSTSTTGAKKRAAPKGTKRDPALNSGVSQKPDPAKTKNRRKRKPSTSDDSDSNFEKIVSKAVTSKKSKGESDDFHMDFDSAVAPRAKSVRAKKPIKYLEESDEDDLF

Activity (Salmon testes DNA): Active
inhibition [1]: Dose-dependent effect
GI50 (A-431): 330 nM
inhibition [7]: Dose-dependent effect
GI50 (HeLa [8]): 820 nM
Compound: COc1cc2c3sc4ccccc4c(=O)c3n(CCN(C)C)c2cc1OC
Activity (HeLa [2]): 8.6%
Activity [3]: inactive
Activity (HeLa [4]): 2%
Activity [5]: Active
Activity (HeLa [6]): 17%
GI50 (MSTO-211H): 310 nM
Activity (HeLa [9]): 2.7%
viability at 80 µM (HeLa [10]): 43.8%
Activity (HeLa [11]): 31.5%
viability at 20 µM (HeLa [12]): 86.7%
Activity (HeLa [13]): 7.7%
Activity [14]: Dose-dependent effect
